# Results reported in ChEMBL document CHEMBL1151898 (J Nat Prod, 2009).
# Key:
# [1] = target: T1, Xanthine dehydrogenase/oxidase (Bos taurus, UniProt P80457); assay: Activity at bovine xanthine oxidase at 25 uM; details: cattle
# [2] = target: T1, Xanthine dehydrogenase/oxidase; assay: Inhibition of bovine xanthine oxidase assessed as reduction of cytochrome c at 10 uM; details: cattle
# [3] = target: T1, Xanthine dehydrogenase/oxidase; assay: Ratio of kcat to km for bovine xanthine oxidase at 25 uM; details: cattle
# [4] = target: T1, Xanthine dehydrogenase/oxidase; assay: Ratio of kcat to km for bovine xanthine oxidase at 25 uM preincubated for 10 mins; details: cattle
# [5] = target: T1, Xanthine dehydrogenase/oxidase; assay: Ratio of kcat to km for bovine xanthine oxidase at 50 uM; details: cattle
# [6] = target: T1, Xanthine dehydrogenase/oxidase; assay: Activity at bovine xanthine oxidase at 50 uM; details: cattle
# [7] = target: T1, Xanthine dehydrogenase/oxidase; assay: Inhibition of bovine xanthine oxidase assessed as reduction of cytochrome c at 25 uM preincubated for 10 mins; details: cattle
# [8] = target: T1, Xanthine dehydrogenase/oxidase; assay: Activity at bovine xanthine oxidase at 25 uM preincubated for 10 mins; details: cattle
# [9] = target: T1, Xanthine dehydrogenase/oxidase; assay: Ratio of kcat to km for bovine xanthine oxidase at 10 uM; details: cattle
# [10] = target: T1, Xanthine dehydrogenase/oxidase; assay: Activity at bovine xanthine oxidase at 10 uM; details: cattle
# [11] = target: T1, Xanthine dehydrogenase/oxidase; assay: Inhibition of bovine xanthine oxidase assessed as reduction of cytochrome c; design: concentration or dose not given beside the values; details: cattle
# [12] = target: T1, Xanthine dehydrogenase/oxidase; assay: Inhibition of bovine xanthine oxidase assessed as reduction of cytochrome c at 50 uM; details: cattle
# [13] = target: T1, Xanthine dehydrogenase/oxidase; assay: Inhibition of bovine xanthine oxidase
# [14] = target: T1, Xanthine dehydrogenase/oxidase; assay: Inhibition of bovine xanthine oxidase assessed as reduction in xanthine turnover at 50 uM; details: cattle
# [15] = target: T1, Xanthine dehydrogenase/oxidase; assay: Inhibition of bovine xanthine oxidase assessed as reduction in xanthine turnover at 25 uM; details: cattle
# [16] = target: T1, Xanthine dehydrogenase/oxidase; assay: Ratio of kcat to km for bovine xanthine oxidase at 25 uM preincubated for 10 mins relative to control; details: cattle
# [17] = target: T1, Xanthine dehydrogenase/oxidase; assay: Inhibition of bovine xanthine oxidase assessed as decrease in production of superoxide at 50 uM relative to control; details: cattle
# Procedure, shortened: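 Superoxide followed indirectly by cytochrome c reduction. A550 monitored (Δε550 = 19.6 mM−1cm−1), initial rates vs no-inhibitor control. 25°C, 0.1 M MOPS, 0.2 mM EDTA, 0.1 M KCl, pH 7.4.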
# [18] = target: T1, Xanthine dehydrogenase/oxidase; assay: Inhibition of bovine xanthine oxidase assessed as reduction in xanthine turnover at 10 uM; details: cattle
# [19] = target: T1, Xanthine dehydrogenase/oxidase; assay: Inhibition of bovine xanthine oxidase assessed as reduction in free enzyme turnover at 50 uM relative to control; details: cattle
# [20] = target: T1, Xanthine dehydrogenase/oxidase; assay: Inhibition of bovine xanthine oxidase assessed as reduction in free enzyme turnover at 10 uM relative to control; details: cattle
# [21] = target: T1, Xanthine dehydrogenase/oxidase; assay: Inhibition of bovine xanthine oxidase assessed as reduction in free enzyme turnover at 50 uM relative to control; details: cattle
# T1 sequence (P80457 whole entry): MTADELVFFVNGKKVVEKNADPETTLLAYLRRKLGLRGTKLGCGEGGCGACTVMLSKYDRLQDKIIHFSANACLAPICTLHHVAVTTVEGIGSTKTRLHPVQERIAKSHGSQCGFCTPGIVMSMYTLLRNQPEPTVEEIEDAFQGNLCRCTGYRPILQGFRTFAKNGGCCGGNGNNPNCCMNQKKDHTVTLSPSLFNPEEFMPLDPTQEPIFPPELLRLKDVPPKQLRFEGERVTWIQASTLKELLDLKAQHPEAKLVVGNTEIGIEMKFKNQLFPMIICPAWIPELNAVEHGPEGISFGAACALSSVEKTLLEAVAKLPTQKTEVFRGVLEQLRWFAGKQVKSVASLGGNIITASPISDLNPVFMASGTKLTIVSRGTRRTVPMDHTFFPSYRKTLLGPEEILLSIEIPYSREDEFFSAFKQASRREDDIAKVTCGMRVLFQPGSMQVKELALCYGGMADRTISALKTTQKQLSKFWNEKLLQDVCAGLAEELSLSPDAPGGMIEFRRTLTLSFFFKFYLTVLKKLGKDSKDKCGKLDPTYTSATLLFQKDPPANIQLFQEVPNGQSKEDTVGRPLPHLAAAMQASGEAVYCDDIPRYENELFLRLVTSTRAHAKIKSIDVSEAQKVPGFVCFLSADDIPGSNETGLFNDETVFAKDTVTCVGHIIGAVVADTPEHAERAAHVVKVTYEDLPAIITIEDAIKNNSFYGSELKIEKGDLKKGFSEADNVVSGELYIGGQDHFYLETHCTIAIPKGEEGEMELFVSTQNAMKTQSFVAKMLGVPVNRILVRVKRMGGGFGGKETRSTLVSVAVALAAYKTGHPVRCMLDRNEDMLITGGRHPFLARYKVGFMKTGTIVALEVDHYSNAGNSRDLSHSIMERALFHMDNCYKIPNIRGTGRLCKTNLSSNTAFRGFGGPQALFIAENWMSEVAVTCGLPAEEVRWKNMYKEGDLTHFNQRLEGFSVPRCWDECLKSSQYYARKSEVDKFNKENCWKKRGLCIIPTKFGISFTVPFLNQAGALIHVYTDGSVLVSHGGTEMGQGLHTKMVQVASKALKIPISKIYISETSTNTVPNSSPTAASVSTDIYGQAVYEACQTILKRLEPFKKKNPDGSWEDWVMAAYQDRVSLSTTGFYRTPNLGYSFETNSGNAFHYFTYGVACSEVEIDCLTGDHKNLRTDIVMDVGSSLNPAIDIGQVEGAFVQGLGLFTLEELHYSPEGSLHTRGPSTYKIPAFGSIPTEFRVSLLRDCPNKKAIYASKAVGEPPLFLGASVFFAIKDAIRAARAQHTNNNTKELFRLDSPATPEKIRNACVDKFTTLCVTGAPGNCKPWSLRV
smiles,measurement,setting,value
O=c1cc(-c2ccc(O)c(O)c2)oc2cc(O)cc(O)c12 [LUTEOLIN],Kcat,[1],4.5 s⁻¹
same,Activity,[2],100 nM/s
same,Kcat/Km,[3],30000 M⁻¹ s⁻¹
same,Kcat/Km,[4],50000 M⁻¹ s⁻¹
same,Kcat/Km,[5],20000 M⁻¹ s⁻¹
same,Kcat,[6],12.2 s⁻¹
same,Activity,[7],110 nM/s
same,Kcat,[8],3.8 s⁻¹
same,Kcat/Km,[9],200000 M⁻¹ s⁻¹
same,Kcat,[10],6.2 s⁻¹
same,Activity,[11],82 nM/s
same,Activity,[12],71 nM/s
same,Ki,[13],1900 nM
Oc1ncnc2[nH]ncc12 [ALLOPURINOL],Kcat,[1],11.8 s⁻¹
same,Activity,[2],140 nM/s
same,Kcat/Km,[3],150000 M⁻¹ s⁻¹
same,Kcat/Km,[4],7000 M⁻¹ s⁻¹
same,Kcat/Km,[5],110000 M⁻¹ s⁻¹
same,Kcat,[6],4.3 s⁻¹
same,Activity,[7],28 nM/s
same,Kcat,[8],1.3 s⁻¹
same,Kcat/Km,[9],320000 M⁻¹ s⁻¹
same,Kcat,[10],5.9 s⁻¹
same,Activity,[11],140 nM/s
same,Activity,[12],120 nM/s
COc1cc(C2Oc3cc([C@H]4Oc5cc(O)cc(O)c5C(=O)[C@@H]4O)ccc3OC2CO)ccc1O (stereo partly specified) [SILIBININ],Kcat,[1],13.3 s⁻¹
same,Activity,[2],160 nM/s
same,Kcat/Km,[3],130000 M⁻¹ s⁻¹
same,Kcat/Km,[4],70000 M⁻¹ s⁻¹
same,Kcat/Km,[5],110000 M⁻¹ s⁻¹
same,inhibition at 50 µM,[14],50%
same,Kcat,[6],4 s⁻¹
same,inhibition at 25 µM,[15],50%
same,fold change (FC),[16],80
same,Activity,[7],120 nM/s
same,Kcat,[8],6.9 s⁻¹
same,Kcat/Km,[9],140000 M⁻¹ s⁻¹
same,Kcat,[10],5.8 s⁻¹
same,Activity,[11],150 nM/s
same,inhibition at 50 µM,[17],20%
same,Activity,[12],140 nM/s
same,inhibition at 10 µM,[18],50%
COc1cc(/C=C/C(=O)CC(=O)/C=C/c2ccc(O)c(OC)c2)ccc1O [CURCUMIN],Kcat,[1],4.3 s⁻¹
same,Activity,[2],160 nM/s
same,Kcat/Km,[3],6.5e+06 M⁻¹ s⁻¹
same,Kcat/Km,[4],3.9e+06 M⁻¹ s⁻¹
same,Kcat/Km,[5],5.1e+06 M⁻¹ s⁻¹
same,inhibition at 50 µM,[14],> 80%
same,Kcat,[6],5 s⁻¹
same,Activity,[7],150 nM/s
same,Kcat,[8],6.5 s⁻¹
same,Kcat/Km,[9],4.8e+06 M⁻¹ s⁻¹
same,Kcat,[10],2.6 s⁻¹
same,Activity,[11],150 nM/s
same,Activity,[12],150 nM/s
same,inhibition at 10 µM,[18],60%
O=c1c(O)c(-c2ccc(O)c(O)c2)oc2cc(O)cc(O)c12 [QUERCETIN],Kcat,[1],1.9 s⁻¹
same,Activity,[2],140 nM/s
same,Kcat/Km,[3],10000 M⁻¹ s⁻¹
same,Kcat/Km,[4],50000 M⁻¹ s⁻¹
same,Kcat/Km,[5],20000 M⁻¹ s⁻¹
same,Kcat,[6],12.4 s⁻¹
same,fold change (FC),[19],170
same,fold change (FC),[20],20
same,Activity,[7],110 nM/s
same,Kcat,[8],8.1 s⁻¹
same,Kcat/Km,[9],1.6e+06 M⁻¹ s⁻¹
same,Kcat,[10],3.8 s⁻¹
same,Activity,[11],100 nM/s
same,Activity,[12],80 nM/s
same,fold change (FC),[21],170
